The text below walks through data of ChEMBL document CHEMBL1123264, “Conformationally restricted congeners of hypotensive and platelet aggregation inhibitors: 6-aryl-5-methyl-4,5-dihydro-3(2H)-pyridazinones derived from 5H-indeno[1,2-c]pyridazine” (J Med Chem, 1986).

Data set [1] in a line: Compound was tested for its lethality in vivo in mouse. The format is ADME, organism-based.
For data set [2], the species on record is Rattus norvegicus. In words: Dose that lowers blood pressure by 25 mm Hg was determined in spontaneous hypertensive rats (SHR). The format is functional. In short, it runs like this: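 Conscious SH rats, 150–200 g, fasted 12 h, warmed at 33 °C for 30 min before tail-cuff plethysmography of systolic pressure. Suspension in 1% methylcellulose by gavage at 1.56, 3.125, 6.25, 12.5 and 25 mg/kg, 6 rats/dose, read hourly for 6 h. ED25 is the dose lowering pressure by 25 mmHg at peak, taken from log dose-response curves.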

For data set [3], the species on record is Cavia porcellus. In words: In vitro inhibition of platelet aggregation induced by 0.5 uM ADP (irreversible activity) was determined in guinea pig PRP. It counts as functional. Put shortly: (§1)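 Born method. Citrated (3.8%, 1:10) aortic blood from fasted male guinea pigs under pentobarbital, centrifuged to give platelet-rich plasma. Incubated 10 min at room temperature with compound at 66 μM. Aggregation triggered by ADP, equine tendon collagen or thrombin. Result is % inhibition vs controls, mean of five experiments; thrombin values read at 2 or 4 min.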

For data set [4], the species on record is Cavia porcellus. In words: Compound was tested in vitro for antiaggregation induced by collagen (0.8 ug/mL) in guinea pig PRP. The format is functional. In short, it runs like this:
as §1

For data set [5], the species on record is Cavia porcellus. In words: Compound was tested in vitro for antiaggregation induced by thrombin at 0.625 IU/mL in guinea pig PRP after 2 min. It counts as functional. Put shortly:
as §1

The species entered for data set [6] is Cavia porcellus. Briefly: Compound was tested in vitro for antiaggregation induced by 0.5 uM ADP in guinea pig PRP. The format is functional. In short, it runs like this:
as §1

Data set [7] is described as follows: (§2) Area under curve was determined for 0-6 hr duration using dihydralazine as reference drug for the peak blood pressure. The format is ADME. The arrangement: concentration or dose not given beside the values. Put shortly: (§3)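 SH rats, fasted, given a single oral dose of 12.5 mg/kg in 1% methylcellulose by gavage. Tail-cuff systolic pressure read hourly; area under the curve taken over 0–6 h. Dihydralazine was the reference; relative activity is AUC(dihydralazine)/AUC(compound), and a smaller AUC means higher activity.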

The species named for data set [8] is Rattus norvegicus. In words: (§4) relative activity with respect to the dihydralazine was determined. The format is functional. In short, it runs like this: as §3
For data set [9], the species on record is Cavia porcellus. Briefly: Compound was tested in vitro for its antiaggregation induced by thrombin at 0.625 IU/mL in guinea pig PRP after 4 min. The format is functional. In short, it runs like this:
as §1

For data set [10], the species on record is Mus musculus. Briefly: In vitro antithrombotic activity in mouse. It counts as functional. The note with it: in the assay text read “In vivo” for “In vitro”. In short, it runs like this: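 Male Swiss mice, 20–30 g, 10/group. Oral dose in 1% hydroxymethylcellulose, equimolar to ASA 20 mg/kg. At 1 h, iv tail injection of collagen (200 μg/mL) plus adrenaline (200 μM), 10 mL/kg, after warming at 27 °C. Death or hind-limb paralysis over 15 min counted; % protection = (Nc−Nt)/Nc×100.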

Data set [11] deals with Rattus norvegicus. In words: Compound was evaluated for its antiinflammatory activity in rat by Carrageenan paw edema test; Inactive. The format is functional, organism-based. Put shortly:
(§5)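 Male Sprague-Dawley rats, 130–150 g, fasted 18 h, 8/group. Compound in 1% carboxymethylcellulose by gavage; 1 h later 0.1 mL 1% carrageenin injected into the right hind paw. Paw volume measured by plethysmometer at 0, 1 and 3 h. Inhibition at 3 h vs vehicle controls; ED50 is the dose giving 50% inhibition.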
Background: In the carrageenan paw model, swelling and tenderness develop within hours.

The species entered for data set [12] is Cavia porcellus. In words: Compound was tested in vitro for antiaggregation induced by thrombin at 0.625 IU/mL in guinea pig PRP after 4 min. It counts as functional. Put shortly: as §1
A short description of data set [13]: (§6) Relative activity with respect to the dihydralazine was determined. It counts as functional. In short, it runs like this: as §3
For data set [14], the species on record is Rattus norvegicus. In words: Compound was evaluated for its antiulcer activity in rat. The format is functional. Put shortly:
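Male Sprague-Dawley rats, 180–250 g, 8/group, fasted 24 h with water. Compound by gavage right after indomethacin 15 mg/kg ip. Stomachs examined 5 h later under a 10× microscope; lesion number and severity scored on an arbitrary scale. ED50 is the dose reducing lesions by 50%.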

Data set [15] concerns Rattus norvegicus. In words: Compound was evaluated for its antiinflammatory activity in rat by Carrageenan paw edema test. It counts as functional. Put shortly: as §5
Data set [16] is filed under the species Rattus norvegicus. The data set is described as §6. The format is functional. Put shortly: as §3
The species entered for data set [17] is Rattus norvegicus. Briefly: Compound was tested for antihypertensive activity in normotensive rats and the dose that lowered by 25 mmHg of the blood pressure was determined. It counts as functional. In short, it runs like this: (§7)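 Unanesthetized male Sprague-Dawley rats, 150–200 g, fasted 12 h, warmed at 33 °C for 30 min. Oral dosing at 6.25, 12.5 and 25 mg/kg; dihydralazine 0.78–6.25 mg/kg po. Tail-cuff systolic pressure read hourly for 6 h, 6 rats/dose. ED25 is the dose lowering pressure by 25 mmHg at peak, taken from log dose-response curves.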

The nature of data set [18]: as §4. It counts as functional. Put shortly:
as §3

Data set [19] is filed under the species Rattus norvegicus. The description is as §2. It counts as functional, organism-based. Put shortly: as §3
Data set [20] is filed under the species Rattus norvegicus. In words: Antihypertensive activity in normotensive rats. The format is functional. Put shortly: as §7

Molecules are shown by their SMILES. Calls of active or inactive are those of the source. No cut-off for these calls is given here.

Usually LD50 stands for the dose at which mortality reaches 50%. The ED50 is the midpoint of the dose-response relation. `CC(=O)Nc1ccc2c(c1)CC1CC(=O)N(C)N=C21` (stereo not drawn): in data set [1], the LD50 was 1000 mg/kg. In data set [2], this molecule came in with an ED25 of 15 mg/kg. For the same molecule, the Activity in [3] was found to be 23; in data set [4], 40; in data set [5] it was 5; in [6], 4; in data set [8] it was 0.6; in data set [9] it was 37. Besides, the Activity in data set [10] is 50. In data set [7], this molecule returned an AUC units of 31960. In data set [11], the ED50 result is “inactive”.

Turning to `CC(Cl)C(=O)Nc1ccc2c(c1)CC1CC(=O)NN=C21` (stereo not drawn), the Activity in data set [12] was determined as 83; in [3], 40; in data set [4], 60; in data set [5], 84; in data set [6], 48; in data set [13], 0.66. The molecule also registered an Activity in [10] of 62. The molecule also gave an LD50 in data set [1] of 1000 mg/kg. Moreover, the ED25 in [2] stood at 10 mg/kg. Also, the ED50 in data set [14] was 0.3 mg/kg; in data set [15], 155 mg/kg. The same molecule returned an AUC units in data set [7] of 27140.

`Nc1ccc2c(c1)CC1CC(=O)NN=C21` (stereo not drawn): the Activity came to 34 in [12]; 66 in data set [3]; 58 in data set [4]; 44 in [5]; 31 in data set [6]; 0.74 in data set [16]. The molecule further had an Activity in [10] of 87. This molecule returned an LD50 in [1] of 308 mg/kg. Besides, in data set [2], the ED25 was 2.6 mg/kg. For the same molecule, the ED50 is 100 mg/kg in [14] and 40.8 mg/kg in [15]. In data set [7], this molecule had an AUC units of 24350.

In the case of `N/N=c1\[nH][nH]/c(=N\N)c2ccccc12` [DIHYDRALAZINE], the values for the ED25 in data set [17] and in data set [2] were 3.12 mg/kg and 0.72 mg/kg, respectively. Also, the Activity in data set [18] was 1. This molecule also showed an AUC units in data set [19] of 17900.

Regarding `CC(=O)Nc1ccc2c(c1)CC1CC(=O)NN=C21` (stereo not drawn), the Activity in [12] stood at 100; in data set [3], 81; in data set [4], 73; in [5], 95; in data set [6], 45; in data set [16], 1.02. The molecule further registered an Activity in [10] of 100. The molecule further registered an LD50 in [1] of 1000 mg/kg. Also, the ED25 is 2.6 mg/kg in [2] and 25 mg/kg in [20]. The ED50 in [14] turned out to be 0.3 mg/kg; in data set [15], 160 mg/kg. Further, the AUC units in data set [7] was determined as 17560.

For `CN1N=C2c3ccc(N)cc3CC2CC1=O` (stereo not drawn), the Activity came out at 37 in data set [12]; 33 in data set [3]; 26 in [4]; 36 in data set [5]; 7 in data set [6]; 0.49 in data set [16]. Further, in data set [10], the Activity amounted to 58. This molecule registered an LD50 in data set [1] of 750 mg/kg. In addition, the ED25 in data set [2] was 15.5 mg/kg. This molecule also showed an AUC units in [7] of 36740. In addition, in data set [11], the ED50 result is “inactive”.
